In ChEMBL document CHEMBL1149288, “Effects of substitution on the pyrrole N atom in derivatives of tetrahydronaltrindole, tetrahydrooxymorphindole, and a related 4,5-epoxyphenylpyrrolomorphinan” (J Med Chem, 2004):
Active and inactive are the calls of the source. The rule behind the calls is not given here.

Legend:
Mu-type opioid receptor [1] = target: T1, Mu-type opioid receptor (Homo sapiens, UniProt P35372); experiment: Activity at human recombinant mu opioid receptor expressed in CHO cells by [35S]GTPgammaS binding assay relative to DAMGO; type: functional, cell-based
Method in brief: (§1)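 Human recombinant opioid receptors expressed in CHO cells. Agonist-stimulated [35S]GTPγS binding was measured and efficacy was referenced to DAMGO (MOR) or U69593 (KOR). Values are means of five or six experiments.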

[2] = target: T2, Kappa-type opioid receptor (Homo sapiens, UniProt P41145); experiment: Activity at human recombinant kappa opioid receptor expressed in CHO cells by [35S]GTPgammaS binding assay; type: functional, cell-based; method in brief: as §1
[3] = target: T2, Kappa-type opioid receptor; experiment: Activity at human recombinant kappa opioid receptor expressed in CHO cells by [35S]GTP-gamma-S binding assay relative to U69593; type: functional, cell-based; method in brief: as §1
Mu-type opioid receptor [4] = target: T1, Mu-type opioid receptor; experiment: Displacement of [3H]DAMGO from human recombinant mu opioid receptor expressed in CHO cells; type: cell-based
Method in brief: (§2)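 Radioligand displacement was run on human recombinant receptors expressed in CHO cells. The labels were [3H]DAMGO for MOR and [3H]U69593 for KOR. Values are the mean of two experiments, each in triplicate.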

Mu-type opioid receptor [5] = target: T1, Mu-type opioid receptor; experiment: Activity at human recombinant mu opioid receptor expressed in CHO cells by [35S]GTP-gamma-S binding assay; type: functional, cell-based; method in brief: as §1
Mus musculus [6] = experiment: Antagonism of SNC80-induced antinociceptive effect in sc dosed mouse assessed by phenylquinone-induced abdominal stretch assay; type: functional, organism-based; details: Abdomen
Method in brief: (§3)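 Mouse phenylquinone (PPQ) abdominal stretch assay. The test compound was given sc, and its antagonism of SNC80-induced antinociception was scored as percent antagonism of the agonist effect.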

[7] = target: T2, Kappa-type opioid receptor; experiment: Displacement of [3H]U-69593 from human recombinant kappa opioid receptor expressed in CHO cells; type: cell-based; method in brief: as §2
Mus musculus [8] = experiment: Reversal of SNC80-induced antinociceptive effect in mouse assessed by phenylquinone-induced abdominal stretch assay at […], icv administered 24 hrs before SNC80; type: functional, Abdomen
Mus musculus [9] = experiment: Antinociceptive activity in sc dosed mouse; type: functional
Method in brief: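 Antinociception was measured in the mouse PPQ-induced abdominal stretch assay after sc dosing.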

Mus musculus [10] = experiment: Antagonism of SNC80-induced antinociceptive effect in mouse assessed by phenylquinone-induced abdominal stretch assay at 1 mg/kg, sc; type: functional, Abdomen; design: scale not given: the % may be the effect or the level left; details: route subcutaneous; method in brief: as §3
Mus musculus [11] = experiment: Antagonism of 1'-benzyl-6,7-didehydro-3,14-dihydroxy-4,5alpha-epoxy-17-methyl-4',5',6',7'-tetrahydroindolo[2',3':6,7]morphinan-induced antinociceptive activity in mouse at 30 mg/kg, sc; type: functional; design: scale not given: the % may be the effect or the level left; details: route subcutaneous
[12] = target: T3, Delta-type opioid receptor (Homo sapiens, UniProt P41143); experiment: Displacement of [3H]Cl-DPDPE from human recombinant delta opioid receptor expressed in CHO cells; type: cell-based
[13] = target: T3, Delta-type opioid receptor; details: CHO
Rattus norvegicus = experiment: Prevention of SNC80-induced convulsions in Sprague-Dawley rat at 10 mg/kg, sc administered 20 mins before SNC80; type: functional, organism-based; design: dose 10 mg/kg
Method in brief: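 The test compound was given at 10 mg/kg sc 20 min before SNC80 (32 mg/kg), and prevention of SNC80-mediated convulsions was scored.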

Mus musculus [14] = experiment: Antagonism of SNC80-induced antinociceptive effect in mouse assessed by phenylquinone-induced abdominal stretch assay at 10 mg/kg, sc; type: functional, Abdomen; design: scale not given: the % may be the effect or the level left; details: route subcutaneous; method in brief: as §3
Mus musculus [15] = experiment: Antagonism of SNC80-induced antinociceptive effect in mouse assessed by phenylquinone-induced abdominal stretch assay at 3 mg/kg, sc; type: functional, Abdomen; design: scale not given: the % may be the effect or the level left; details: route subcutaneous; method in brief: as §3
Mus musculus [16] = organism: Mus musculus; experiment: Reversal of 1'-benzyl-6,7-didehydro-3,14-dihydroxy-4,5alpha-epoxy-17-methyl-4',5',6',7'-tetrahydroindolo[2',3':6,7]morphinan-induced antinociceptive activity in mouse; type: functional

T1 sequence (P35372 whole entry): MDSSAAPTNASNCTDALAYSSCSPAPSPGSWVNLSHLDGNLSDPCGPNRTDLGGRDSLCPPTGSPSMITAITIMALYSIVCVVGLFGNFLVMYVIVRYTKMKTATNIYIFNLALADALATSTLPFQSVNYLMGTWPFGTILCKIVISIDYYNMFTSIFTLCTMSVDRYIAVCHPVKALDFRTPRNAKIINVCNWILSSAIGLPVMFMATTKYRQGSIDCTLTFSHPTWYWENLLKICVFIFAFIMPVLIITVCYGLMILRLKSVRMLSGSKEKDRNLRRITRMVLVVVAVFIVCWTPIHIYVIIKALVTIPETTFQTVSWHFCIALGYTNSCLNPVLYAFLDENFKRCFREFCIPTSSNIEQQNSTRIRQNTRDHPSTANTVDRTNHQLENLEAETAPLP
T3 sequence (P41143 whole entry): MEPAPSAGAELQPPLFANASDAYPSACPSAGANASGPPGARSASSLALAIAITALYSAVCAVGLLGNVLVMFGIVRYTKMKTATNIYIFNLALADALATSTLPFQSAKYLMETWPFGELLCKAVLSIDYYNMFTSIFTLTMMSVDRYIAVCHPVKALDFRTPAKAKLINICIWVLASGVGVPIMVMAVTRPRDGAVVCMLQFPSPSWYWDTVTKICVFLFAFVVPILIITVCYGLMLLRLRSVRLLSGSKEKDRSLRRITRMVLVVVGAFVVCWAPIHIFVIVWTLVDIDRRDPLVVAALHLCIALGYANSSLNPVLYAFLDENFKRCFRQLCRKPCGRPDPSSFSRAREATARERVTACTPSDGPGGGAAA
T2 sequence (P41145 whole entry): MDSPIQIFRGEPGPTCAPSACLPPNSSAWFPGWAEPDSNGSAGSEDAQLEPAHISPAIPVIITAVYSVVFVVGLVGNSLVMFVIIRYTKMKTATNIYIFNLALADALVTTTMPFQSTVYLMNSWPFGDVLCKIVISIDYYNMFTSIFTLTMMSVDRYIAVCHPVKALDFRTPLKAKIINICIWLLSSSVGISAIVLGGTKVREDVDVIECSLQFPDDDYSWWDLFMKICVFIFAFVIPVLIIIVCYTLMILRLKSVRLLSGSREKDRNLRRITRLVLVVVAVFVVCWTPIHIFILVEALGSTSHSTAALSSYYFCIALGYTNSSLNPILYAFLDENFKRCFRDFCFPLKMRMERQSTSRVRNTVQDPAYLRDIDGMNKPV

SMILES | Activity (Mu-type opioid receptor [1]) | EC50 [2] | Activity [3] | Ki (Mu-type opioid receptor [4]) | EC50 (Mu-type opioid receptor [5]) | Ki [7] | Ke [2] | Ke (Mu-type opioid receptor [5]) | further results
CN1CC[C@]23c4c5ccc(O)c4O[C@H]2c2c(c4c(n2Cc2ccccc2)CCCC4)C[C@@]3(O)C1C5 | 44% | 1750 nM | 43% | 88.9 nM | 732 nM | 289 nM |  |  | Activity (Mus musculus [6]): inactive; Activity (Mus musculus [8]): >50%; ED50 (Mus musculus [9]): 5.1 mg/kg
CN1CC[C@]23c4c5ccc(O)c4O[C@H]2c2c(c4c(n2C)CCCC4)C[C@@]3(O)C1C5 | 39% | 97.2 nM | 69% |  | 222 nM | 89.1 nM |  |  | 
Oc1ccc2c3c1O[C@H]1c4c(c5ccccc5n4Cc4ccccc4)C[C@@]4(O)C(C2)N(CC2CC2)CC[C@]314 |  |  |  |  |  |  |  |  | Activity (Mus musculus [10]): 57%
Oc1ccc2c3c1O[C@H]1c4c(c5c(n4CC4CC4)CCCC5)C[C@@]4(O)C(C2)N(CC2CC2)CC[C@]314 |  |  |  | 2.52 nM |  | 2.51 nM | 11.8 nM |  | 
Oc1ccc2c3c1O[C@H]1c4[nH]c5ccccc5c4C[C@@]4(O)[C@@H](C2)N(CC2CC2)CC[C@]314 [NALTRINDOLE] |  |  |  |  |  |  |  |  | Activity (Mus musculus [11]): 40%
Oc1ccc2c3c1O[C@H]1c4c(c5c(n4Cc4ccccc4)CCCC5)C[C@@]4(O)C(C2)N(CC2CC2)CC[C@]314 |  |  |  | 5.39 nM |  | 6.29 nM | 49.8 nM | 8.13 nM | Ki [12]: 2.94 nM; Ke [13]: 2.23 nM; Activity (Rattus norvegicus): Active; Activity (Mus musculus [14]): 54%; Activity (Mus musculus [15]): 54%
CCn1c2c(c3c1[C@@H]1Oc4c(O)ccc5c4[C@@]14CCN(C)C(C5)[C@]4(O)C3)CCCC2 | 41% | 98.2 nM | 66% | 25.8 nM | 175 nM | 168 nM |  |  | 
Cn1c2c(c3c1[C@@H]1Oc4c(O)ccc5c4[C@@]14CCN(CC1CC1)[C@H](C5)[C@]4(O)C3)CCCC2 |  |  |  | 5.76 nM |  | 4.11 nM | 12.2 nM | 4.3 nM | 
CCn1cc(-c2ccccc2)c2c1[C@@H]1Oc3c(O)ccc4c3[C@@]13CCN(CC1CC1)C(C4)[C@]3(O)C2 |  |  |  | 8.75 nM |  | 24.3 nM | 44 nM | 10.7 nM | Ki [12]: 2.95 nM; Ke [13]: 0.72 nM
CN1CC[C@]23c4c5ccc(O)c4O[C@H]2c2c(c4c(n2CC2CCCCC2)CCCC4)C[C@@]3(O)C1C5 | 57% | 153 nM | 85% | 17.9 nM | 130 nM | 262 nM |  |  | 
CN1CC[C@]23c4c5ccc(O)c4O[C@H]2c2c(c4c(n2CCc2ccccc2)CCCC4)C[C@@]3(O)C1C5 | 71% | 131 nM | 76% | 15.4 nM | 175 nM | 163 nM |  |  | 
Cn1cc(-c2ccccc2)c2c1[C@@H]1Oc3c(O)ccc4c3[C@@]13CCN(CC1CC1)C(C4)[C@]3(O)C2 |  |  |  | 7.6 nM |  | 18.5 nM | 34.1 nM | 4.04 nM | Ki [12]: 3.35 nM; Ke [13]: 0.62 nM
CCn1c2c(c3c1[C@@H]1Oc4c(O)ccc5c4[C@@]14CCN(CC1CC1)C(C5)[C@]4(O)C3)CCCC2 |  | 14.3 nM | 63% | 5.06 nM |  | 7.38 nM |  | 5.32 nM | 
O=C1CC[C@@]2(O)[C@H]3Cc4ccc(O)c5c4[C@@]2(CCN3CC2CC2)[C@H]1O5 [NALTREXONE] |  |  |  |  |  |  |  |  | AD50 (Mus musculus [16]): 0.02 mg/kg
Oc1ccc2c3c1O[C@H]1c4c(c5c(n4CCc4ccccc4)CCCC5)C[C@@]4(O)C(C2)N(CC2CC2)CC[C@]314 |  | 13.8 nM | 76% | 7.46 nM |  |  |  | 5.66 nM | 
Oc1ccc2c3c1O[C@H]1c4c(c5c(n4CC4CCCCC4)CCCC5)C[C@@]4(O)C(C2)N(CC2CC2)CC[C@]314 |  | 54.3 nM | 84% | 18.5 nM |  | 24.9 nM |  | 11.6 nM | 
